From ChEMBL document CHEMBL1629554, “Activity of the small modified amino acid alpha-hydroxy glycineamide on in vitro and in vivo human immunodeficiency virus type 1 capsid assembly and infectivity” (Antimicrob Agents Chemother, 2008)
pEC50: −log10 of the molar value. Activity calls are given as the source filed them. No cut-off for these calls is given here.

Assays:
[1] = tested on: FM3A; experiment: Cytotoxic activity against mouse FM3A cells at 1000 uM after 14 days by trypan blue assay; assay type: cell-based; conditions: 336 h
In short: (§1)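 PBMC (600,000 cells/ml) or cell lines (200,000 cells/ml) cultured 14 days with 25, 100, 250, 500 or 1,000 μM compound; viable and dead cells counted in a counting chamber after 0.4% trypan blue staining.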

[2] = Cytotoxic activity against human Molt4/C8 cells at 1000 uM after 14 days by trypan blue assay; assay type: cell-based; conditions: molt-4, 336 h; in short: as §1
[3] = tested on: CCRF-CEM; experiment: Cytotoxic activity against human CEM cells at 1000 uM after 14 days by trypan blue assay; assay type: cell-based; conditions: 336 h; in short: as §1
[4] = tested on: PBMC; experiment: Effect on PHA-induced human PBMC cell proliferation up to 400 uM by beta scintillation counting; assay type: functional, cell-based
In short: (§2)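 PBMC (600,000 cells/ml) cultured 96 h in RPMI/10% FCS with PHA (2.5 μg/ml) and compound at 10–2,000 μM; [³H]thymidine (1 μCi/100,000 cells) added 8 h before end. Lysed cells harvested on nitrocellulose filters, cpm by β-scintillation counting. Untreated cells and cyclosporine (1 μg/ml) as controls.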

[5] = tested on: PBMC; experiment: Effect on PHA-induced human PBMC cell proliferation at 2000 uM by beta scintillation counting; assay type: functional, cell-based; in short: as §2
[6] = tested on: Vesicular stomatitis virus; experiment: Antiviral activity against Vesicular stomatitis virus infected in human HeLa cells; assay type: functional, organism-based
[7] = tested on: Human respirovirus 3; experiment: Antiviral activity against Parainfluenza virus 3 infected in african green monkey Vero cells; assay type: functional, organism-based; conditions: Human respirovirus 3, Vero
In short: (§3)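 Cell cultures grown to confluence in microtiter wells, inoculated with 100 TCID50 of virus; after 1 h adsorption, residual virus removed, then incubated with fivefold dilutions of test compound. Viral cytopathicity scored once complete in untreated infected control cultures.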

[8] = tested on: Human alphaherpesvirus 2; experiment: Antiviral activity against Herpes simplex virus type 2 infected in HEL cells; assay type: functional, organism-based; conditions: Human alphaherpesvirus 2, HEL; in short: as §3
[9] = tested on: Vaccinia virus; experiment: Antiviral activity against Vaccinia virus infected in HEL cells; assay type: functional, organism-based; conditions: Orthopoxvirus vaccinia
[10] = tested on: Human immunodeficiency virus 1; experiment: Antiviral activity against HIV-1 assessed as inhibition of viral p24 tubular protein assembly by spectrophotometry; assay type: functional, organism-based
[11] = tested on: Human immunodeficiency virus 1; experiment: Antiviral activity against HIV-1 assessed as inhibition of viral p24 tubular protein assembly at 100 uM by spectrophotometry; assay type: functional, organism-based
[12] = tested on: Human immunodeficiency virus 1; experiment: Antiviral activity against HIV-1 assessed as inhibition of viral p24 tubular protein assembly at 100 uM by TEM assay; assay type: functional, organism-based
[13] = tested on: Human immunodeficiency virus 1; experiment: Antiviral activity against HIV-1 assessed as inhibition of viral p24 tubular protein assembly at 50 uM by TEM assay; assay type: functional, organism-based
[14] = tested on: Human immunodeficiency virus 1; experiment: Antiviral activity against HIV-1 infected in human HeLa cells assessed as inhibition of viral p24 tubular assembly at 100 uM by TEM assay; assay type: functional, organism-based
In short: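 HeLa-tat cells (10⁵) seeded 1 day before, transfected (FuGENE6) with pC37M plasmid expressing p17-p24 fusion, 100 μM compound in culture medium. At 48–72 h posttransfection fixed in fresh 2.5% glutaraldehyde and intracellular tubular structures examined by TEM.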

[15] = tested on: Human immunodeficiency virus 1; experiment: Antiviral activity against HIV-1 SF-2 infected in human H9 cells assessed as appearance of immature viral core morphology at 10 uM by TEM (reference value: 9%); assay type: functional
[16] = tested on: Human immunodeficiency virus 1; experiment: Antiviral activity against HIV-1 SF-2 infected in human H9 cells assessed as appearance of parallel slice of dense core viral particles at 10 uM by TEM assay (reference value: 41%); assay type: functional
[17] = tested on: Human immunodeficiency virus 1; experiment: Antiviral activity against HIV-1 SF-2 infected in human H9 cells assessed as appearance of tangential slice of dense core viral particles at 10 uM by TEM assay (reference value: 29%); assay type: functional
[18] = tested on: Human immunodeficiency virus 1; experiment: Antiviral activity against HIV-1 SF-2 infected in human H9 cells assessed as appearance of partially empty core viral particles at 10 uM by TEM assay (reference value: 13%); assay type: functional
[19] = tested on: Human immunodeficiency virus 1; experiment: Antiviral activity against HIV-1 SF-2 infected in human H9 cells assessed as appearance of empty core viral particles at 10 uM by TEM assay (reference value: 0%); assay type: functional
[20] = tested on: Human immunodeficiency virus 1; experiment: Antiviral activity against HIV-1 SF-2 infected in human H9 cells assessed as appearance of tubular core viral particles at 10 uM by TEM assay (reference value: 6%); assay type: functional
[21] = tested on: Human immunodeficiency virus 1; experiment: Antiviral activity against HIV-1 SF-2 infected in human H9 cells assessed as appearance of irregular core viral particles at 10 uM by TEM assay (reference value: 1%); assay type: functional
[22] = tested on: Human immunodeficiency virus 1; experiment: Antiviral activity against HIV-1 SF-2 infected in human H9 cells assessed as appearance of two separate core structured viral particles at 10 uM by TEM assay (reference value: 0%); assay type: functional
[23] = tested on: Human immunodeficiency virus 1; experiment: Antiviral activity against HIV-1 SF-2 infected in human H9 cells assessed as appearance of distorted core structured viral particles by TEM assay; assay type: functional
[24] = tested on: Human immunodeficiency virus 1; experiment: Antiviral activity against reverse transcriptase and protease inhibitor-resistant HIV-1 isolate HI90-79 harboring reverse transcriptase M230V and protease M36I, […], A71T, I93L mutant gene infected in human PBMC; assay type: functional, organism-based; conditions: Human immunodeficiency virus 1, isolate HI90-79
In short: (§4)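 Clinical isolate stocks were grown in PBMC and titred by 10-fold serial dilution (TCID50). PBMC (600,000 cells/ml) were infected at 100 TCID50 and cultured with 1, 4, 16, 64 or 256 μM α-HGA, in duplicate, with untreated infected controls. Medium was changed on days 5–7. Supernatant p24 was measured by sandwich ELISA against a recombinant p24 standard up to day 14, and EC50 was derived.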

[25] = tested on: Human immunodeficiency virus 1; experiment: Antiviral activity against reverse transcriptase and protease inhibitor-resistant HIV-1 isolate HI90-317 harboring reverse transcriptase M41L, T215Y and protease M36I, […], A71T, I93L mutant gene infected in human PBMC; assay type: functional, organism-based; conditions: Human immunodeficiency virus 1, isolate HI90-317; in short: as §4
[26] = tested on: Human immunodeficiency virus 1; experiment: Antiviral activity against reverse transcriptase and protease inhibitor-resistant HIV-1 isolate HI93-49 harboring reverse transcriptase L74V, V106I and protease […] mutant gene infected in human PBMC; assay type: functional, organism-based; conditions: Human immunodeficiency virus 1, isolate HI93-49; in short: as §4
[27] = tested on: Human immunodeficiency virus 1; experiment: Antiviral activity against reverse transcriptase and protease inhibitor-resistant HIV-1 isolate HI93-124 harboring reverse transcriptase N67D, T69D, K70R, T215F, K219Q and protease […] mutant gene infected in human PBMC; assay type: functional, organism-based; conditions: Human immunodeficiency virus 1, isolate HI93-124; in short: as §4
[28] = tested on: Human immunodeficiency virus 1; experiment: Antiviral activity against reverse transcriptase and protease inhibitor-resistant HIV-1 isolate HI94-18 harboring reverse transcriptase M230S mutant gene infected in human PBMC; assay type: functional, organism-based; conditions: Human immunodeficiency virus 1, isolate HI94-18; in short: as §4
[29] = tested on: Human immunodeficiency virus 1; experiment: Antiviral activity against reverse transcriptase and protease inhibitor-resistant HIV-1 isolate HI95-10 harboring reverse transcriptase V179I and protease M36I, L63P mutant gene infected in human PBMC; assay type: functional, organism-based; conditions: Human immunodeficiency virus 1, isolate HI95-10; in short: as §4
[30] = tested on: Human immunodeficiency virus 1; experiment: Antiviral activity against reverse transcriptase and protease inhibitor-resistant HIV-1 isolate HI96-88 harboring reverse transcriptase M41L, E44A, D67N, T69D, L210W, T215Y and protease L63P mutant gene infected in human PBMC; assay type: functional, organism-based; conditions: Human immunodeficiency virus 1, isolate HI96-88; in short: as §4
[31] = tested on: Human immunodeficiency virus 1; experiment: Antiviral activity against reverse transcriptase and protease inhibitor-resistant HIV-1 isolate HI96-90 harboring reverse transcriptase M41L, E44A, V118L, M184V, L210W, T215Y and protease L10I, L63P mutant gene infected in human PBMC; assay type: functional, organism-based; conditions: Human immunodeficiency virus 1, isolate HI96-90; in short: as §4
[32] = tested on: Human immunodeficiency virus 1; experiment: Antiviral activity against reverse transcriptase and protease inhibitor-resistant HIV-1 isolate HI97-59 harboring reverse transcriptase M184V, L210W, T215Y and protease L10I, L63T mutant gene infected in human PBMC; assay type: functional, organism-based; conditions: Human immunodeficiency virus 1, isolate HI97-59; in short: as §4
[33] = tested on: Human immunodeficiency virus 1; experiment: Antiviral activity against reverse transcriptase and protease inhibitor-resistant HIV-1 isolate HI98-9 harboring reverse transcriptase M41L, M184V, T215Y and protease L10I, L24I, L63P, V77I, V82T/S mutant gene infected in human PBMC; assay type: functional, organism-based; conditions: Human immunodeficiency virus 1, isolate HI98-9; in short: as §4
[34] = tested on: Human immunodeficiency virus 1; experiment: Antiviral activity against reverse transcriptase and protease inhibitor-resistant HIV-1 isolate HI98-80 harboring reverse transcriptase M41L, D67N, M184V, T215F, K219Q and protease M36I mutant gene infected in human PBMC; assay type: functional, organism-based; conditions: Human immunodeficiency virus 1, isolate HI98-80; in short: as §4
[35] = tested on: Human immunodeficiency virus 1; experiment: Antiviral activity against reverse transcriptase and protease inhibitor-resistant HIV-1 isolate HI98-82 harboring reverse transcriptase M184V and protease L10I, I47M, L63P, I93L mutant gene infected in human PBMC; assay type: functional, organism-based; conditions: Human immunodeficiency virus 1, isolate HI98-82; in short: as §4
[36] = tested on: Human immunodeficiency virus 1; experiment: Antiviral activity against reverse transcriptase and protease inhibitor-resistant HIV-1 isolate HI98-96 harboring reverse transcriptase D67N, T69N, K70R, A98G, M184V, T215F, K219Q and protease L63P, G73T, D60E, L90M mutant gene infected in human PBMC; assay type: functional, organism-based; conditions: Human immunodeficiency virus 1, isolate HI98-96; in short: as §4
[37] = tested on: Human immunodeficiency virus 1; experiment: Antiviral activity against reverse transcriptase and protease inhibitor-resistant HIV-1 isolate HI98-100 harboring reverse transcriptase M41L, A98G, M184V, L210W, T215Y and protease L10F,K20R, M36I, M46I, L63P, V82A mutant gene infected in human PBMC; assay type: functional, organism-based; conditions: Human immunodeficiency virus 1, isolate HI98-100; in short: as §4
[38] = tested on: Human immunodeficiency virus 1; experiment: Antiviral activity against reverse transcriptase and protease inhibitor-resistant HIV-1 isolate HI99-58 harboring reverse transcriptase D67N, K70R, A98S, Y181C, K219Q and protease M36I, L63P, I93L mutant gene infected in human PBMC; assay type: functional, organism-based; conditions: Human immunodeficiency virus 1, isolate HI99-58; in short: as §4
[39] = tested on: Human immunodeficiency virus 1; experiment: Antiviral activity against HIV-1 SF-2 infected in human PBMC; assay type: functional, organism-based; conditions: Human immunodeficiency virus 1, SF-2
[40] = tested on: Human immunodeficiency virus 1; experiment: Antiviral activity against HIV-1 pNL4-3 infected in human PBMC; assay type: functional, organism-based; conditions: Human immunodeficiency virus 1, pNL4-3
[41] = tested on: Human immunodeficiency virus 1; experiment: Antiviral activity against HIV-1 3B infected in human PBMC; assay type: functional, organism-based; conditions: Human immunodeficiency virus 1, 3B
[42] = tested on: PBMC; experiment: Cytotoxic activity against human PBMC at 1000 uM after 14 days by trypan blue assay; assay type: cell-based; conditions: 336 h; in short: as §1
[43] = tested on: HeLa; experiment: Cytotoxic activity against human HeLa cells at 1000 uM after 14 days by trypan blue assay; assay type: cell-based; conditions: 336 h; in short: as §1
[44] = tested on: H9; experiment: Cytotoxic activity against human H9 cells at 1000 uM after 14 days by trypan blue assay; assay type: cell-based; conditions: h9, 336 h; in short: as §1
[45] = tested on: L1210; experiment: Cytotoxic activity against mouse L1210 cells at 1000 uM after 14 days by trypan blue assay; assay type: cell-based; conditions: l1210, 336 h; in short: as §1

## NC(=O)C(N)O (stereo not given)
[1]
  Activity: Non-toxic
[2]
  Activity: Non-toxic
[3]
  Activity: Non-toxic
[4]
  Activity: inactive
[5]
  Activity: inactive
[6]
  pEC50: 2.70
[7]
  pEC50: 2.70
[8]
  pEC50: 2.70
[9]
  pEC50: 2.70
[10]
  inhibition: Active
[11]
  inhibition: Active
[12]
  inhibition: Active
[13]
  inhibition: Active
[14]
  inhibition: Active
[15]
  Activity: 8%
[16]
  Activity: 11%
[17]
  Activity: 19%
[18]
  Activity: 33%
[19]
  Activity: 9%
[20]
  Activity: 6%
[21]
  Activity: 10%
[22]
  Activity: 4%
[23]
  Activity: 62%
[24]
  pEC50: 4.62
[25]
  pEC50: 4.70
[26]
  pEC50: 4.82
[27]
  pEC50: 4.48
[28]
  pEC50: 4.80
[29]
  pEC50: 4.85
[30]
  pEC50: 4.62
[31]
  pEC50: 5.07
[32]
  pEC50: 5.38
[33]
  pEC50: 4.47
[34]
  pEC50: 5.26
[35]
  pEC50: 4.48
[36]
  pEC50: 5.34
[37]
  pEC50: 4.80
[38]
  pEC50: 5.12
[39]
  pEC50: 6.00
[40]
  pEC50: 6.00
[41]
  pEC50: 5.10
[42]
  Activity: Non-toxic
[43]
  Activity: Non-toxic
[44]
  Activity: Non-toxic
[45]
  Activity: Non-toxic
